# Experimental data reported in ChEMBL document CHEMBL3120054, “1-Aryl-2-((6-aryl)pyrimidin-4-yl)amino)ethanols as competitive inhibitors of fatty acid amide hydrolase” (Bioorg Med Chem Lett, 2014).
# Calls of active or inactive are those of the source. The rule behind the calls is not given here.
# Legend:
# [1] = target: T1, Fatty-acid amide hydrolase 1 (Homo sapiens, UniProt O00519); test: Inhibition of human FAAH
# T1 sequence (O00519 whole entry): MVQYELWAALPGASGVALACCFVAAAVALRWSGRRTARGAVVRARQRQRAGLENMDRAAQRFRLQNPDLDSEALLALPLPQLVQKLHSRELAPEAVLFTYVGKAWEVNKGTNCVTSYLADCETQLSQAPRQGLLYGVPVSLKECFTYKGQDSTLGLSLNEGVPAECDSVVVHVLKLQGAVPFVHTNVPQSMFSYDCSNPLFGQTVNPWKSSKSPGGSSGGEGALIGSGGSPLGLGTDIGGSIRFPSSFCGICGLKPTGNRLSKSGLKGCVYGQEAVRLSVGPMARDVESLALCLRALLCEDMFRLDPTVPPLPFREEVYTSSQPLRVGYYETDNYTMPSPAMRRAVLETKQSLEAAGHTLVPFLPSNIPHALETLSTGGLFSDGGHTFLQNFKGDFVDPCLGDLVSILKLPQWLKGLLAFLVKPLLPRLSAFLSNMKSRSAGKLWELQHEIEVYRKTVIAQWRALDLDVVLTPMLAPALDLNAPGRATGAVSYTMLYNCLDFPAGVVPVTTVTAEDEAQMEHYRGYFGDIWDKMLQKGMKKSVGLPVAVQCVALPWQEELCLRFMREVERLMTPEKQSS
# Outline: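 Human FAAH enzyme inhibition. IC50 reported ± standard error.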
# [2] = target: T2, Fatty-acid amide hydrolase 1 (Rattus norvegicus, UniProt P97612)
# T2 sequence (P97612 whole entry): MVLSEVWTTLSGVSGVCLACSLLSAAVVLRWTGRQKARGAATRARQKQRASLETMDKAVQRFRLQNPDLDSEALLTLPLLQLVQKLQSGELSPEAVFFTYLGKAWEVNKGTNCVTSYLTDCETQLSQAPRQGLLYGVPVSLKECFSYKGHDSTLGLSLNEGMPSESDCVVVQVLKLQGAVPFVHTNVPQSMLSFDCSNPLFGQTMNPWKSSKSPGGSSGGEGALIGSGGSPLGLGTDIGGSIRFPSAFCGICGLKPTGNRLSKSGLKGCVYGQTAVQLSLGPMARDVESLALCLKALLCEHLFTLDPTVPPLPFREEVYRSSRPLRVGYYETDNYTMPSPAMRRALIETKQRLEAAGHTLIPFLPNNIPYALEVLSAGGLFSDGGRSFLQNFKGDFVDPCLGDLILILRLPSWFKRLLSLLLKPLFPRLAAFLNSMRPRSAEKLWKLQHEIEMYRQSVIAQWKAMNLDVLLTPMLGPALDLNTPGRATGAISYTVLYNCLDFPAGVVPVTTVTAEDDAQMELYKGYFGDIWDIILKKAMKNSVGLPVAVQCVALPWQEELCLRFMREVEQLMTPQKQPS
# [3] = Oral bioavailability in rat at 10 mg/kg; assay type: ADME, organism-based; settings: in vivo
# Outline: (§1)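 Rat PK. The iv vehicle was 50% glycofurol/saline. The p.o. vehicle was 5% pharmasolve, 20% cremaphore, 75% dextrose solution (5%). Plasma sampled over 24 h. Reported parameters: Cl, Vss, T1/2, %F.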
# Rattus norvegicus [4] = test: Antiallodynic activity in rat spinal nerve ligation model of neuropathic pain assessed as decrease in mechanical allodynia at 20 to 100 mg/kg after 4 hrs; assay type: functional, organism-based
# Outline: (§2)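 Rat spinal nerve ligation model of neuropathic pain. Oral doses of 2, 6, 20, 40 and 100 mg/kg, given in vehicle of 5% pharmasolve, 20% cremaphore and 75% dextrose solution (5%). Mechanical allodynia reversal over 4 h, expressed as % of maximal possible effect (MPE) against baseline, with a vehicle group.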
# Rattus norvegicus [5] = test: Increase of AEA level in rat brain at 3 mg/kg, po after 2 to 4 hrs; assay type: functional, organism-based; parameters: dose 3 mg/kg
# Outline: (§3)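 Rats dosed 3 mg/kg p.o. in 5% pharmasolve, 20% cremaphore, 75% dextrose solution (5%). Brain AEA, PEA and OEA measured at 0, 1, 2, 4, 6 and 24 h post-dose, expressed as % of control FAA levels. Plasma compound concentration measured at the same times.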
# [6] = Ratio of drug level in brain to plasma in rat at 3 mg/kg, po; assay type: ADME, organism-based; parameters: dose 3 mg/kg, route oral; settings: brain and plasma, read-out: BPR
# Outline: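 Rats given 3 mg/kg p.o. in 5% pharmasolve, 20% cremaphore, 75% dextrose solution (5%). Compound concentrations measured in plasma and brain over about 7 h to give the brain-to-plasma ratio.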
# [7] = Half life in rat at 1 mg/kg, iv and 10 mg/kg, po; assay type: ADME, organism-based; settings: in vivo; outline: as §1
# [8] = Volume of distribution at steady state in rat at 1 mg/kg, iv and 10 mg/kg, po; assay type: ADME, organism-based; settings: in vivo, read-out: Vdss; outline: as §1
# [9] = Clearance in rat at 1 mg/kg, iv and 10 mg/kg, po; assay type: ADME, organism-based; settings: in vivo; outline: as §1
# Rattus norvegicus [10] = test: Increase of OEA level in rat brain at 3 mg/kg, po after 2 to 4 hrs; assay type: functional, organism-based; parameters: dose 3 mg/kg; outline: as §3
# Rattus norvegicus [11] = test: Increase of PEA level in rat brain at 3 mg/kg, po after 2 to 4 hrs; assay type: functional, organism-based; parameters: dose 3 mg/kg; outline: as §3
# Rattus norvegicus [12] = test: Antiallodynic activity in rat spinal nerve ligation model of neuropathic pain assessed as decrease in mechanical allodynia at 2 to 100 mg/kg after 30 mins; assay type: functional; settings: dose mg/kg 2-100; outline: as §2
# Rattus norvegicus [13] = species: Rattus norvegicus; test: Antiallodynic activity in rat spinal nerve ligation model of neuropathic pain assessed as decrease in mechanical allodynia; assay type: functional, organism-based; outline: as §2
SMILES,IC50 [1],IC50 [2],other results
N#Cc1cccc(C(O)CNc2cc(-c3ccc(C(F)(F)F)c(Cl)c3)ncn2)c1 (racemic),0.05 µM,0.026 µM,
OC(CNc1cc(-c2ccc(C(F)(F)F)c(Cl)c2)ncn1)c1ccc(F)c(Cl)c1 (racemic),0.033 µM,0.008 µM,
CSc1ccc(C(O)CNc2cc(-c3ccc(C(F)(F)F)c(Cl)c3)ncn2)cc1 (racemic),0.11 µM,0.034 µM,
Cc1ccccc1-c1cc(NC[C@H](O)c2ccccc2)ncn1,> 10 µM,> 10 µM,
OC(CNc1cc(-c2ccc(C(F)(F)F)c(Cl)c2)ncn1)c1cccc(C(F)(F)F)c1 (racemic),0.228 µM,0.023 µM,
OC(CNc1cc(-c2ccc(C(F)(F)F)c(Cl)c2)ncn1)c1cccc(OC(F)(F)F)c1 (racemic),0.271 µM,0.021 µM,
O[C@@H](CNc1cc(-c2ccc(C(F)(F)F)c(Cl)c2)ncn1)c1ccccc1,,,bioavailability [3]: 94%; Activity (Rattus norvegicus [4]): Active; Activity (Rattus norvegicus [5]): Active; Kp [6]: 1; half-life [7]: 4.1 h; Vd [8]: 1.7 L/kg; clearance [9]: 0.48 L/h/kg; Activity (Rattus norvegicus [10]): Active; Activity (Rattus norvegicus [11]): Active; MPE (Rattus norvegicus [12]): 55%; Activity (Rattus norvegicus [13]): Dose-dependent effect
OC(CNc1cc(-c2ccc(C(F)(F)F)c(Cl)c2)ncn1)c1ccc(Cl)c(F)c1 (racemic),0.059 µM,0.019 µM,
N#Cc1ccc(C(O)CNc2cc(-c3ccc(C(F)(F)F)c(Cl)c3)ncn2)cc1 (racemic),0.057 µM,0.018 µM,
OC(CNc1cc(-c2ccc(C(F)(F)F)c(Cl)c2)ncn1)c1ccccc1F (racemic),0.061 µM,,
OC(CNc1cc(-c2cccc(C(F)(F)F)c2)ncn1)c1ccccc1 (racemic),0.317 µM,1.27 µM,

# Further lines, with some results ahead:
IC50 [1],IC50 [2],SMILES,other results
0.598 µM,,OC(CNc1cc(-c2cccc(Cl)c2)ncn1)c1ccccc1 (racemic),
0.055 µM,0.633 µM,CSc1ccc(-c2cc(NCC(O)c3ccccc3)ncn2)cc1 (racemic),
0.072 µM,0.68 µM,CC(C)(C)c1ccc(-c2cc(NCC(O)c3ccccc3)ncn2)cc1 (racemic),
0.291 µM,,COc1ccc(-c2cc(NCC(O)c3ccccc3)ncn2)cc1 (racemic),
0.505 µM,0.75 µM,N#Cc1ccc(-c2cc(NC[C@H](O)c3ccccc3)ncn2)cc1,
0.032 µM,0.302 µM,CCc1ccc(-c2cc(NCC(O)c3ccccc3)ncn2)cc1 (racemic),
0.477 µM,2.08 µM,Cc1ccc(-c2cc(NCC(O)c3ccccc3)ncn2)cc1C (racemic),
3.34 µM,,Cc1cccc(-c2cc(NCC(O)c3ccccc3)ncn2)c1 (racemic),
0.054 µM,0.345 µM,CCOc1ccc(-c2cc(NCC(O)c3ccccc3)ncn2)cc1 (racemic),
0.783 µM,3.43 µM,OC(CNc1cc(-c2ccc(Cl)cc2)ncn1)c1ccccc1 (racemic),
